# Compound activity (PubChem)
# VIM-2 inh = inhibitors of Pseudomonas aeruginosa VIM-2 metallo-beta-lactamase; inhibition, % at 5.6 µM; purified VIM-2, nitrocefin hydrolysis, epi-absorbance fluorescence; 290,000 compounds, 0.89% hits;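 active = inhibition above the mean of all tested compounds plus 3 SD, cutoff set per screening run, cut at about 7.5% in these data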;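 also: red hydrolysis product quenches plate fluorescence so inhibitors raise well fluorescence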
# core dimer inh = blocks dimerization of HCV core protein. TR-FRET GST/Flag-core106 dimerization, 1536-well. 300,000 compounds, 0.33% hits. inhibition, % at 5 µM;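 active = inhibition above the mean of all tested compounds plus 3 SD, set per screening campaign, cut at about 45% in these data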
#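 Assay system: tagged HCV core106 pair (GST and Flag); medium: KF-containing HEPES buffer, pH 7.45, DTT, CHAPS, BSA; also added: Eu donor and XL665 acceptor anti-tag antibodies; dosing: 5 µM single dose; timing: compound-protein-antibody incubation 4 h at 22.5 °C; signal: TR-FRET 671 and 617 nm emission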
# IMP-1 inh = inhibitors of Pseudomonas aeruginosa IMP-1 metallo-beta-lactamase | purified IMP-1, nitrocefin hydrolysis, epi-absorbance fluorescence | inhibition, % at 5.6 µM | 290,000 compounds, 0.45% hits | AID 1556;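 active = inhibition above the mean plus 3 SD of all compounds in the same screening run, cut at about 4.5% in these data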
#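 assay system = purified recombinant IMP-1 metallo-beta-lactamase enzyme | schedule = 15 min preincubation plus 25 min reaction at 25 °C | signal = Epi-absorbance fluorescence, 480 nm excitation, 530 nm emission | read-out basis = percent inhibition from optical density relative to buffer-blank wells | controls = IMP-1 with DMSO as 0%, enzyme-free DMSO as 100%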
# NadD inh = blocks S. aureus nicotinate mononucleotide adenylyltransferase | purified NadD enzyme, colorimetric absorbance read-out | inhibition, % at 20 µM | 360,000 compounds, 0.78% hits | AID 602399; in the data active = inhibition above about 26%
# Hits are given with their value; 0 = inactive; - = no result shown. Sampled rows, rich in hits. Any-hit rate of the full collection: about 1.9%.
SMILES,VIM-2 inh,core dimer inh,IMP-1 inh,NadD inh
CCN(CC)S(=O)(=O)c1cccc(NC(=O)C2SC(=Nc3ccc(C)cc3C)C(C(=O)NC(C)COC)=C2N)c1 (stereo not drawn),0,0,0,44
O=C(NCc1ccccc1)c1cc(C2CCCN(C(=O)c3ccc4c(c3)CCO4)C2)on1 (stereo not drawn),-,-,-,0
CC(=O)NC1(c2ccccc2)CCN(c2cc(C)nc(-c3ccccc3)n2)CC1,0,0,0,0
Cc1cc(Nc2cccc(Cl)c2)c2ccccc2n1,0,0,0,0
CC1CCCCN1S(=O)(=O)c1ccc(C(=O)Nc2nnc(-c3ccccc3Cl)o2)cc1 (stereo not drawn),0,0,0,0
Cc1ccc(C)c(-c2cc(C(=O)Nc3nccs3)c3ccccc3n2)c1,0,0,0,0
NC(=O)C1CCN(C(=O)c2cccc(S(=O)(=O)N3CCCC3)c2)CC1,-,-,-,0
Cc1ccc(C(C)C)cc1S(=O)(=O)NC1CC(C)(C)NC(C)(C)C1,0,0,0,0
CC(C)CNC(=O)/C=C/C=C/CCCC/C=C/c1ccc2c(c1)OCO2,-,-,-,0
O=[N+]([O-])c1ccc(O)c(P(=O)(c2ccccc2)c2ccccc2)c1,0,0,0,0
CC1(C)C(=O)Nc2ccccc2N1C(=O)CSc1nc(-c2ccccc2)cs1,0,46.1,0,0
O=C(N/N=C/c1ccco1)c1cc(-c2ccccc2)nc2ccccc12,0,0,0,0
CN(CCc1ccccn1)C(=O)CCC1CCCN(C(=O)c2ccc3c(c2)OCCO3)C1 (stereo not drawn),0,0,0,0
O=C(/C(=N\Nc1ccccc1)Sc1nnnn1-c1ccccc1)c1ccccc1,0,0,0,0
CN(C)C(CNc1ncccn1)c1ccccc1 (stereo not drawn),0,0,0,0
COc1ccc(OC)c(C(=O)NC(CC(N)=O)c2ccc(NCCN3CCCCC3)c([N+](=O)[O-])c2)c1 (stereo not drawn),0,0,0,0
Cc1ccc(NC(=O)c2ccc(Cl)c(S(=O)(=O)N3CCCCCC3)c2)nc1,-,0,-,0
Cc1cc(=O)oc2cc(OC(C)C(=O)NCCCn3ccnc3)ccc12 (stereo not drawn),0,0,0,0
Cc1ccc(N=Nc2ccc(O)c(P(=O)(c3ccccc3)c3ccccc3)c2)cc1,0,0,0,34.2
CCOC(=O)C1CCCN(S(=O)(=O)c2ccc(Cl)nc2)C1 (stereo not drawn),-,0,-,0
CCN(C(=O)CN1C(=O)S/C(=C\c2cccc(Cl)c2)C1=O)C1CCS(=O)(=O)C1 (stereo not drawn),0,0,0,0
C=CCC1c2cccc(C(=O)O)c2C(=O)N1c1cccc(C)c1 (stereo not drawn),11.1,0,0,0
O=C(O)/C=C/c1cn(-c2ccccc2)nc1-c1cccc([N+](=O)[O-])c1,0,0,0,0
COC(=O)c1ccc(C2Nc3cccc4cccc(c34)N2)cc1,0,0,0,40.4
c1ccc2c(Nc3ccc(N4CCOCC4)cc3)nc(N3CCOCC3)nc2c1,9.4,0,0,0
SMILES,VIM-2 inh,core dimer inh,IMP-1 inh,NadD inh
CSc1nc(NCCOCCO)c2sc3nc(-c4ccco4)c4c(c3c2n1)CCC4,0,87,0,0
CN(C)/C=C/C(=O)c1ccn(S(=O)(=O)c2ccccc2)c1,0,0,0,0
Cc1cc2c(cc1C)CN(c1ccccc1)C2,0,0,0,0
O=C1C(=O)c2c(ccc3ccccc23)-c2ccccc21,-,-,-,0
Cc1ccc(Cc2c(C)nc3nc(SCC(=O)NCCCN4CCCCCC4)nn3c2C)cc1,0,93.8,0,-
CC(OC(=O)CCN1C(=O)c2cccc([N+](=O)[O-])c2C1=O)C(=O)Nc1cc(Cl)cc(Cl)c1 (stereo not drawn),0,0,0,0
Cc1cc(C)n(-c2ccc(C(=O)OCC(=O)c3ccc(Br)s3)cc2)n1,0,0,9.1,0
CCn1c(=O)c(C(C)=O)nc2ccccc21,0,0,5.9,0
CCOc1ccc(C(C)=O)cc1Cn1nc(C(=O)O)c2ccccc2c1=O,9.8,0,0,0
CCOC(=O)C1Nc2ccc(C(=O)O)cc2C2C=CCC12 (stereo not drawn),0,0,35,0
CC(/C=N/n1c(-c2ccccn2)n[nH]c1=S)=C\c1ccccc1,0,0,0,0
CCc1nc(NCCCN2CCOCC2)c2oc3ccccc3c2n1,11,0,0,0
Cc1ccc2nc(N3CCN(C(=O)c4ccco4)CC3)c3nncn3c2c1,0,0,0,0
CCN(CCO)c1nc(SC)nc2c1sc1nc(-c3ccco3)c3c(c12)CCC3,0,80,12,0
CN1C(=O)C2C(c3ccc(N(C)C)cc3)NN(Cc3ccccc3)C2C1=O (stereo not drawn),0,0,0,0
COc1cc(/C=C2\C(=N)N3N=C(S(C)(=O)=O)SC3=NC2=O)cc(OC)c1OCCOc1cccc(C)c1,0,0,0,32
C[C@H](CO)N1C[C@H](C)[C@@H](CN(C)C(=O)Cc2ccccc2)OCCCC[C@H](C)Oc2ccc(NC(=O)NC3CCCCC3)cc2C1=O,-,-,-,0
COc1cccc(OCc2cc(C3Nc4ccccc4C(=O)N3Cc3ccco3)ccc2OC)c1 (stereo not drawn),0,-,0,31
O=C(O)CN1C(=O)/C(=C2\C(=O)N(Cc3ccccc3Cl)c3ccccc32)SC1=S,0,0,0,26
CCOC(=O)C1=C(c2ccccc2)N=c2s/c(=C\c3ccc(O)cc3)c(=O)n2C1c1cccs1 (stereo not drawn),0,0,0,35
CCN(CC)c1nc2cc(OC)ccc2cc1C#N,0,54.7,0,0
COC(=O)c1cc(-c2ccc(OC)c(OC)c2)c2c(=O)[nH]c(=O)n(C)c2n1,9.4,0,0,0
NC(=O)CSc1nc2sc3c(c2c2ncnn12)CCCC3,9.8,0,0,0
CCc1ccccc1NC(=O)CCS(=O)(=O)c1ccc(OC)cc1,0,0,37,0
Cc1ccc(-n2cc(C(=O)c3cc(Cl)ccc3O)cc(C#N)c2=O)cc1,0,0,0,0
SMILES,VIM-2 inh,core dimer inh,IMP-1 inh,NadD inh
O=C(c1cc(-c2ccco2)nn1-c1cccc(Cl)c1)N1CCCCC1,0,56,0,0
COc1ccc(Cc2nc3ccc(C(=O)NCc4cccc(C)n4)cc3o2)cc1OC,-,-,-,0
COc1ccc(C2=NN(C(=O)c3ccco3)C(c3cc4ccccc4nc3Cl)C2)cc1 (stereo not drawn),0,0,0,-
COc1cc(OC)c2c(O)c3c(c(-c4c5c(c(O)c6c(OC)cc(OC)cc46)CO[C@@H](C)[C@H]5O)c2c1)[C@H](O)[C@H](C)OC3,0,54,0,50
Cc1ccccc1NS(=O)(=O)c1ccc(C(=O)NCC(c2ccco2)N2CCCCC2)cc1 (stereo not drawn),-,0,-,0
CC(C)Oc1ccc(C(=O)Nc2ccc(N3CCCC3)cc2)cc1,0,0,0,0
CCOc1ccc(C2=Nn3c(nnc3-c3ccccn3)SC2)cc1,7.7,0,0,0
COc1ccc(-c2cnc3n2CCCCC3)cc1,0,0,0,0
CN(C)[C@@H]1C(=O)C(C(=O)NCN2CCCC2)=C(O)[C@@]2(O)C(=O)C3=C(O)c4c(O)cccc4[C@@](C)(O)C3CC12 (stereo partly drawn),0,-,5.7,-
C[C@H]1CNC(=O)C(=O)N1C[C@H](Cc1ccc(O)cc1)NC(=O)CC12CC3CC(CC(C3)C1)C2,0,0,8.4,0
CC1(C)CC[C@]2(C(=O)n3ccnc3)CC[C@]3(C)[C@H](C(=O)C=C4[C@@]5(C)C=C(C#N)C(=O)C(C)(C)[C@@H]5CC[C@]43C)[C@@H]2C1,-,-,-,43
COc1cc(S(=O)(=O)NC(Cc2c[nH]c3ccccc23)C(=O)O)ccc1NC(C)=O (stereo not drawn),0,0,5.9,0
O=C(NNc1c2ccccc2nc2ccccc12)c1ccc(O)cc1O,0,0,0,31
